Reference: PMC5131535 (ACS chemical neuroscience, 2016)
Where two headings read alike, the source gives them in different places.

Experiments:
Format in all cases: cell-based
Kir2.1 = target: T1, Kir2.1 (Homo sapiens, UniProt P63252); experiment: Tl+ flux selectivity assay, Kir2.1; settings: for Kir Channel Selectivity (Fold) 2.1: Thallium flux, Kir7.1 over Kir2.1
T1 sequence (P63252 1-427): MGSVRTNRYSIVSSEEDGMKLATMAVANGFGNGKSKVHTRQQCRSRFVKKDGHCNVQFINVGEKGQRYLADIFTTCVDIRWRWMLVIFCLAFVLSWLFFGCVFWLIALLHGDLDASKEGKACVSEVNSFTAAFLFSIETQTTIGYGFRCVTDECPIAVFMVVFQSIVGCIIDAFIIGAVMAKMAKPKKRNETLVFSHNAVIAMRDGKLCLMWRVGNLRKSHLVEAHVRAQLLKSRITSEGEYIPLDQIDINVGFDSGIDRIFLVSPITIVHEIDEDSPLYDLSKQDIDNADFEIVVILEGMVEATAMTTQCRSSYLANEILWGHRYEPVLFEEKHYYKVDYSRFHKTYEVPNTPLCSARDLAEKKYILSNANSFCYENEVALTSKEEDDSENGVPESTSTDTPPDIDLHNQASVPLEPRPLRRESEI
Summary of the method: (§1)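 Tetracycline-inducible stable T-REx-HEK-293 lines, induced overnight with 1 µg/ml tetracycline in DMEM/10% dialyzed FBS. Cells loaded 1 hr with 1.2 µM Thallos-AM in HBSS/20 mM HEPES pH 7.3 with 0.01% Pluronic F-127. Baseline fluorescence (ex 470, em 540 nm) read at 1 Hz before adding stimulus buffer with 1.8 mM Tl₂SO₄. Traces normalized to first point and vehicle-subtracted; slope taken 5–20 s post-Tl⁺; IC50 by nonlinear regression of CRCs.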

Kir1.1 = experiment: Tl+ flux selectivity assay, Kir1.1; settings: Thallium flux, Kir7.1 over Kir1.1
Summary of the method: as §1

Kir7.1-M125R = target: T2, Kir7.1-M125R (Homo sapiens, UniProt O60928, M125R); experiment: Tl+ flux assay in T-REx-HEK293 cells expressing Kir7.1-M125R
T2 sequence (O60928 1-360 M125R): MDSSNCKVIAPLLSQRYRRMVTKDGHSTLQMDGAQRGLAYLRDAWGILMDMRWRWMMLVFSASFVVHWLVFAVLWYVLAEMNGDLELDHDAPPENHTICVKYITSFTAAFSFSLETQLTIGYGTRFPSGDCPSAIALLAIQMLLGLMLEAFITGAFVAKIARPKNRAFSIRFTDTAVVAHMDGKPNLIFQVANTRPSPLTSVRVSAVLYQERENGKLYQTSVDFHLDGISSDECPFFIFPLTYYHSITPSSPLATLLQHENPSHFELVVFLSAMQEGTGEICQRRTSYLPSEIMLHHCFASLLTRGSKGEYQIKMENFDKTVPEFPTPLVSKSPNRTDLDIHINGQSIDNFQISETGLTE
Summary of the method: as §1

Kir2.2 = target: T3, Kir2.2 (Homo sapiens, UniProt Q14500); experiment: Tl+ flux selectivity assay, Kir2.2; settings: for Kir Channel Selectivity (Fold) 2.2: Thallium flux, Kir7.1 over Kir2.2
T3 sequence (Q14500 1-433): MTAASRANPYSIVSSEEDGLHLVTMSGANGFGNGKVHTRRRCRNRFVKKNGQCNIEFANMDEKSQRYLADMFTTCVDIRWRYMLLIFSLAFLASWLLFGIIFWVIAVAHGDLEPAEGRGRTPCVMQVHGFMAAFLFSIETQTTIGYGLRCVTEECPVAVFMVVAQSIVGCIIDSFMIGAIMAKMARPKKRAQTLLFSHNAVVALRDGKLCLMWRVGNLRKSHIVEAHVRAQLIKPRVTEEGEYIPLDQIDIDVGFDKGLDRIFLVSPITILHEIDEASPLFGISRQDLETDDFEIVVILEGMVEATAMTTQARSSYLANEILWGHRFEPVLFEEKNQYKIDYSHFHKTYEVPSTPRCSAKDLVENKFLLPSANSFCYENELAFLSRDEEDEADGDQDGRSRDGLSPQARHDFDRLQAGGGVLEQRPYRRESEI

Kir2.3 = target: T4, Kir2.3 (Homo sapiens, UniProt P48050); experiment: Tl+ flux selectivity assay, Kir2.3; settings: for Kir Channel Selectivity (Fold) 2.3: Thallium flux, Kir7.1 over Kir2.3
T4 sequence (P48050 1-445): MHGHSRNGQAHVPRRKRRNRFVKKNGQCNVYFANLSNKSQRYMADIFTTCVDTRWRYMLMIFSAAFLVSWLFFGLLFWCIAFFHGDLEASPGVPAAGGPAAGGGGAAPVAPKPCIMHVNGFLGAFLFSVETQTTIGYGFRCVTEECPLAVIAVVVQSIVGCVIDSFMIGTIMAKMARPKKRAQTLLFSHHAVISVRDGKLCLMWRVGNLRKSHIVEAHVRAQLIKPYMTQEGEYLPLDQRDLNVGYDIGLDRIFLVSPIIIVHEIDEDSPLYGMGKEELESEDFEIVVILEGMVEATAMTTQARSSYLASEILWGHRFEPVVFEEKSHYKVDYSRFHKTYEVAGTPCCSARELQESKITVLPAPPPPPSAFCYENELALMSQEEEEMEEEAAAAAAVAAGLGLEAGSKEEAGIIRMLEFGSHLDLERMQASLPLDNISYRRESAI

Kir6.2/SUR1 = Kir6.2/SUR1 (Homo sapiens, UniProt Q14654); experiment: Tl+ flux selectivity assay, Kir6.2/SUR1; settings: for Kir Channel Selectivity (Fold) 6.2: Thallium flux, Kir7.1 over Kir6.2/SUR1
Summary of the method: as §1

Chain of Kir6.2/SUR1 (Q14654 whole entry): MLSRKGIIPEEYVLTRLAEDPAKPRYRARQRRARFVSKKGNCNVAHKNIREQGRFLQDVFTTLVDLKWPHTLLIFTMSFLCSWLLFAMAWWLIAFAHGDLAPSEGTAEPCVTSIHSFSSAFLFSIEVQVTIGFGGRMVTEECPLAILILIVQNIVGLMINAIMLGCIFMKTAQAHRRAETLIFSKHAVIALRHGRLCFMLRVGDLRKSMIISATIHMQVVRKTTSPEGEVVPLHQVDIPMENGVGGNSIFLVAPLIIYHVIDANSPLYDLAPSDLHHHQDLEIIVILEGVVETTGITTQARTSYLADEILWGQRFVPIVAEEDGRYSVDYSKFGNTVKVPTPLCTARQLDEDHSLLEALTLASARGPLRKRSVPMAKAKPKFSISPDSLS
Chain of Kir6.2/SUR1 (Q09428 whole entry partner): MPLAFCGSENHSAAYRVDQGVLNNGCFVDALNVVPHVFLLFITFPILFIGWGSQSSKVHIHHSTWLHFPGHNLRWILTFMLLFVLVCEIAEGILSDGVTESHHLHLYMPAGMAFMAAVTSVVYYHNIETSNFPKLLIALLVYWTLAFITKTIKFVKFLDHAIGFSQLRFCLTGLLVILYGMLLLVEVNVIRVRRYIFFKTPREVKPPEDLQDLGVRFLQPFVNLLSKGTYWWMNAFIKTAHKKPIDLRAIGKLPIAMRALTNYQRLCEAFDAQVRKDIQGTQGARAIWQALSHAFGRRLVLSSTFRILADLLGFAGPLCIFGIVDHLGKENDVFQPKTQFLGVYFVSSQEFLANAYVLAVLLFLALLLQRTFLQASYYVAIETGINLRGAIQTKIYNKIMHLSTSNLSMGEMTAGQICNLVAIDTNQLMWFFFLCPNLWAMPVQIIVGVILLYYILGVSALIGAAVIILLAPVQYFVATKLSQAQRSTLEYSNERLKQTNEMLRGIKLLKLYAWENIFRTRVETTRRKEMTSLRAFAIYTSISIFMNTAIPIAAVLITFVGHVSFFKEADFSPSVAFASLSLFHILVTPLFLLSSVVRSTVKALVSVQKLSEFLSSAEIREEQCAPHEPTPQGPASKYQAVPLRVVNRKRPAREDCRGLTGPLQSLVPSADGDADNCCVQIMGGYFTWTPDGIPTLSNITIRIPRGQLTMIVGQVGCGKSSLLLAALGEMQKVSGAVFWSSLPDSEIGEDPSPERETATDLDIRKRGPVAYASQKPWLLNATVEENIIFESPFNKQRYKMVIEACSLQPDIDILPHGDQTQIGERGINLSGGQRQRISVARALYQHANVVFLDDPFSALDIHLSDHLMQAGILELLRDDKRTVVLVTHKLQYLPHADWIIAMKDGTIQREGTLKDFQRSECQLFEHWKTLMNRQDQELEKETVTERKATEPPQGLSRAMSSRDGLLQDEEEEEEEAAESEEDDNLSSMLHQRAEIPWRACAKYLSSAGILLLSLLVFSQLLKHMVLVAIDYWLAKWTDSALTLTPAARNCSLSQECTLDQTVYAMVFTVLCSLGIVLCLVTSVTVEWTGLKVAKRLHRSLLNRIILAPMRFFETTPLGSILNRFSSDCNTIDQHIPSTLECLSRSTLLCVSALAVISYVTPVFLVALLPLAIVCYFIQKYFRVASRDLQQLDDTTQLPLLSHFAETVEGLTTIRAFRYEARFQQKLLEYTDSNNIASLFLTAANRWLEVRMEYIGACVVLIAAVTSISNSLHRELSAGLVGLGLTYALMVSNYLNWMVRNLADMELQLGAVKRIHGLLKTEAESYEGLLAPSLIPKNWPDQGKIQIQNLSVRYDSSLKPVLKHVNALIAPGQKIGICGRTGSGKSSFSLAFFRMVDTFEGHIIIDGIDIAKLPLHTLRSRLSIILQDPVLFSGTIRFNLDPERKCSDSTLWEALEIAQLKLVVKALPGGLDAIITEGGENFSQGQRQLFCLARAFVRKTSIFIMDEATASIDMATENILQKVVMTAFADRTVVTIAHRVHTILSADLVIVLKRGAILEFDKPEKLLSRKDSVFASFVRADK

Kir Channel Selectivity (Fold) 2.1 (Kir2.1; listed as 19 (ML418)) [Fold]	IC50 (Kir7.1-M125R) [µM]	Kir Channel Selectivity (Fold) 2.2 (Kir2.2; listed as 19 (ML418)) [Fold]	Kir Channel Selectivity (Fold) 2.3 (Kir2.3; listed as 19 (ML418)) [Fold]	Kir Channel Selectivity (Fold) 6.2 (Kir6.2/SUR1; listed as 19 (ML418)) [Fold]	Kir Channel Selectivity (Fold) 6.2 (Kir6.2/SUR1; listed as ML418)	SMILES	Kir Channel Selectivity (Fold) 2.1 (Kir2.1)	Kir Channel Selectivity (Fold) 1.1 (Kir1.1)	Kir Channel Selectivity (Fold) 1.1 (Kir1.1; listed as 19 (ML418)) [Fold]	Kir Channel Selectivity (Fold) 2.2 (Kir2.2)	Kir Channel Selectivity (Fold) 2.3 (Kir2.3)	Kir2.1 IC50 (Tl+ flux) (Kir2.1)	IC50 (Kir2.1; read-out: Kir2.1 IC50 (Tl+ flux)) [µM]	IC50 (Kir7.1-M125R; read-out: Kir7.1 IC50 (Thallium flux), hKir7.1 (M125R) Tl+ flux, average n = 3) [µM]	IC50 (Kir2.2; read-out: Kir2.2 IC50 (Tl+ flux)) [µM]	IC50 (Kir2.3; read-out: Kir2.3 IC50 (Tl+ flux)) [µM]	Kir Channel Selectivity (Fold) 6.2 (Kir6.2/SUR1) [Fold]	IC50 (Kir6.2/SUR1; read-out: Kir6.2/SUR1 IC50 (Tl+ flux)) [µM]
>23	1.3	>23	>23	1	equally potent	CC(C)OC(=O)NC1CCN(Cc2cc(Cl)c3cccnc3c2O)CC1 [Compound 19, iso-Propyl (1-((5-chloro-8-hydroxyquinolin-7-yl)methyl)piperidin-4-yl)carbamate]	at least 23 Fold	at least 23 Fold	>23	at least 23 Fold	at least 23 Fold							
						Oc1c(CN2CCC(Cc3ccccc3)CC2)cc(Cl)c2cccnc12 [VU714]	>5 Fold	3 Fold		>5 Fold	>5 Fold	insensitive	> 30	5.6	> 30	> 30	5	30
